# CDK5 p35 inh – inhibitors of human CDK5/p35 kinase | Q00535+Q15078 | Recombinant CDK5/p35, ADP-Glo luminescence, 60 min | inhibition, % at 10 µM | hit rate 0.01% among 330,000 | AID 488839;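 active = highest replicate inhibition of at least 50% and at least 75% of replicates reaching 50%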;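 also: plate controls were DMSO neutral control for no effect and GW8510 at 10 µM for full effect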
# STK33 kinase inh – human STK33 kinase inhibition. purified STK33, MBP phosphorylation, ADP-Glo luminescence. inhibition, % at 10 µM. hit rate 0.073% among 320,000;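 active = inhibition at or above 25%, using the most active replicate where run in duplicate; inactive = inhibition below 25%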
# GSK3A inh – inhibitors of human GSK-3 alpha kinase | P49840 | ADP-Glo luminescence, 60 min | inhibition, % at 10 µM | hit rate 0.1% among 320,000 | AID 2650;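 active = more than half of replicates show inhibition above 20%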;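 also: GST-tagged GSK-3 alpha with peptide substrate and 25 µM ATP; 0% = DMSO neutral wells and 100% = GW8510 positive control wells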
# GSK3B inh – blocks human GSK3beta kinase activity; AID 2097; P49841; hit rate 0.038% among 300,000; GST-GSK3beta kinase, ADP-Glo luminescence, 60 min; hits give low values; activity score (negative = inhibition), % at 10 µM;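 active = more than half of replicate wells score below -50%, meaning over 50% inhibition versus plate controls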;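 also: 0% = median DMSO wells and -100% = median GW8510 positive control wells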
# Target sequence (P49841 whole entry, looked up): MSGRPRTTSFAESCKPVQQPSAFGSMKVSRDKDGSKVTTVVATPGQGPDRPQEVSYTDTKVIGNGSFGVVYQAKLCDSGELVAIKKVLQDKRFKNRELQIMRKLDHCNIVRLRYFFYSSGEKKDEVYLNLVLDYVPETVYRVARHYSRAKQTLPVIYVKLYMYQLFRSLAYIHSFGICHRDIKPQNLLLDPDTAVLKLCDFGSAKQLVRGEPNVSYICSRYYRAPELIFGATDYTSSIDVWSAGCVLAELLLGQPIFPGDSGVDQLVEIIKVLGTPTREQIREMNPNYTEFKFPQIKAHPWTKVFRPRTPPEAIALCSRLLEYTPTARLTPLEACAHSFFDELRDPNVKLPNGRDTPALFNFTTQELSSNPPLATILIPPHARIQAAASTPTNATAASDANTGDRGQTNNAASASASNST
#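 Test system: GST-fused GSK3beta enzyme, cell-free | Quantity: 1.6 ng GST-GSK3beta enzyme per well | Reagent: 25 µM ATP with peptide substrate | Schedule: 60 min enzyme reaction, room temperature | Signal: Luminescent ADP-Glo measurement of ADP formed | Read-out basis: Score relative to plate controls | Control set: DMSO and 20 µM GW8510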
# DYRK1A inh – blocks rat Dyrk1A kinase activity; hit rate 0.43% among 310,000; ADP-Glo luminescence, NFATc1 peptide; inhibition, % at 12.5 µM; AID 504441; in the data active = inhibition above about 50%;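 also: plate controls were vehicle with enzyme for no effect and no enzyme for full effect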
# ADP-Glo artifact – counter-screen for Dyrk1A inhibitors: ADP-Glo luciferase artifacts. shares compounds with DYRK1A inh. ADP-Glo luciferase artifact assay, no Dyrk1A, luminescence. AC50, µM (series often up to 12 µM), for the others: at the top dose activity change, negative = inhibition. 1,300 tested, under 10 active. AID 588348;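 active = fitted half-maximal dose AC50 no more than ten times the top valid tested dose, with luminescence dropping as dose rises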
# * = called active by the depositor; x = no result shown. Shown is part of a subset that was picked to be rich in hits.
SMILES,CDK5 p35 inh,STK33 kinase inh,GSK3A inh,GSK3B inh,DYRK1A inh,ADP-Glo artifact
Clc1ccc2c(c1)-c1nnc(Br)n1-c1ccccc1S2,1,9,12,x,x,x
Cc1ccnc(NC(=O)c2cccc(S(=O)(=O)N3CCN(c4ccccc4)CC3)c2)c1,3,0,-2,2,60*,6%
O=S(=O)(NCc1ccco1)c1cccc(S(=O)(=O)N2CCOCC2)c1,-1,-2,3,0,2,x
CC(C)CC(NC(=O)C1CCC(C)CC1)C(=O)Nc1ccc2c(c1)OCCO2 (centres undefined),0,2,-4,0,56*,12%
CC(C)(C)[C@H]1C=C(C(=O)N2CCN(Cc3ccccc3)CC2)O[C@@H](OCCCCO)C1,2,1,-1,-6,53*,11%
CN(CCO)c1nc(NCc2ccccc2)c2cnn(C)c2n1,1,1,-3,-1,-6,x
Cc1ccc(S(=O)(=O)/N=C(\N)Nc2nc(C)c3cc(C)ccc3n2)cc1,0,-1,-5,-2,15,x
CCOC(=O)C1=C(C)NC2=C(C(=O)CC(C)(C)C2)C1c1ccc(O)c(OCC)c1 (centres undefined),0,-3,-2,1,-4,x
CN1CCN(c2cc3c(c4c2[nH]c2ccccc24)C(=O)CC(C)(C)C3)CC1,1,4,8,-9,56*,10%
Cc1ccc(CNC(=O)c2cc3c(=O)n(C)c4ccccc4c3n2C)o1,-1,-1,x,1,62*,7%
CCc1nc(Nc2ccncc2)c2oc3ccccc3c2n1,-1,1,0,2,13,x
Cc1cccc(NC(=O)COC(=O)c2n[nH]c3ccccc23)c1C,1,0,-2,x,0,x
COc1ccc(C2C3=C(CC(C)(C)CC3=O)Nc3n[nH]c(C)c32)cc1 (centres undefined),0,2,41,-33,3,x
NNc1nc(Nc2ccccc2)nc(Nc2ccccc2)n1,0,1,-3,0,-23,x
CC(C)c1nnc(NC(=O)Cn2nc(-c3ccc4c(c3)OCCO4)ccc2=O)s1,0,-2,-2,1,58*,7%
COc1ccc(C(=O)NC(=S)Nc2ccccc2F)cc1,-3,0,-39,3,-2,x
CCc1nnc(NC(=O)C2CC(=O)N(CCc3ccc(F)cc3)C2)s1 (centres undefined),2,-1,-1,1,-5,x
CCCCCCCCn1ccc(=N)cc1,0,1,-6,-5,-4,x
O=C(Nc1cccc(-c2nn[nH]n2)c1)c1ccc(Br)s1,1,21,14,-9,92*,10%
O=c1c2c(O)cc(O)cc2oc2ccc(O)c(O[C@@H]3O[C@H](CO)[C@@H](O)[C@H](O)[C@H]3O[C@H]3O[C@H](CO)[C@@H](O)[C@H](O)[C@H]3O)c12,3,4,19,x,79*,10%
O=C(Nc1cccc(/C=C/c2ccccn2)c1)c1ccc(-n2cncn2)cc1,0,-1,-5,x,14,x
COc1cc(-c2nc3ccccc3s2)ccc1O,2,4,0,0,77*,8%
Cc1ccc(S(=O)(=O)/N=C2\C=C(Nc3cccc(C(=O)O)c3)C(=O)c3ccccc32)cc1,3,8,4,-2,51*,8%
S=c1[nH]cc(-c2ccc(Cl)cc2)n1Cc1ccccc1,1,-1,0,1,55*,9%
CC(C)S(=O)(=O)C1=NSC2=NC(=O)/C(=C\c3ccc(-c4cccc(C(=O)O)c4)o3)C(=N)N21,-3,x,x,x,65*,11%
SMILES,CDK5 p35 inh,STK33 kinase inh,GSK3A inh,GSK3B inh,DYRK1A inh,ADP-Glo artifact
CN1CCN(C2=C(Cl)C(=O)c3ccccc3C2=O)CC1,2,x,x,x,56*,7%
O=C(Nc1cccc(-c2nn[nH]n2)c1)c1csc2c1CCCC2,-4,5,3,2,56*,7%
COc1ccc(C(=O)O)cc1S(=O)(=O)NC(C)C12CC3CC(CC(C3)C1)C2 (centres undefined),1,-1,1,x,-2,x
CCOCCOc1nc2c(c(=O)n(C)c(=O)n2C)n1Cc1ccc(C)cc1,0,0,0,-2,60*,9%
CN(C)Cc1c(C(=O)N/N=C/c2cccs2)nnn1-c1nonc1N,-2,0,6,-8,7,x
Cn1c(C(=O)N2CCCC2)cc2c(=O)n(C)c3ccccc3c21,3,x,x,x,75*,9%
O=c1c(O)c(-c2ccccc2)oc2cc(O)cc(O)c12,1,x,x,x,75*,6%
O=C1NC(=S)/C(=C\c2ccc(-c3ccccc3Cl)o2)S1,-1,-1,-5,3,3,x
Nc1cc2c([N+](=O)[O-])cccc2o1,0,1,-2,-1,60*,8%
COc1cccc2c(=O)c3c(cnn3C)n(C)c12,-1,10,9,-11,x,x
Cn1nc(-c2ccccn2)nc2c(=O)n(C)c(=O)nc1-2,3,-1,9,-28,81*,7%
Cc1ccc(NC(=O)n2ccc(-c3ccc(-n4ccnc4)cc3)n2)cc1,2,x,x,x,2,x
COc1ccc(N=Nc2c(C)n[nH]c2C)cc1,1,12,7,0,52*,9%
COc1ccc(C(=O)N2CCN(c3c(C)cccc3C)CC2)cc1OC,-1,-1,x,1,59*,9%
Cc1cccc(C)c1OCCOC(=O)c1n[nH]c2ccccc12,-1,-3,-1,0,60*,9%
Oc1ccc2ccc3[nH]cnc3c2c1,5,9,3,3,80*,11%
N#Cc1c(N)n(C2OC(CO)C(O)C2O)c2ncnc(N)c12 (centres undefined),57*,x,x,x,95*,9%
O=C(O)COc1ccc2occ(C(=O)c3ccccc3)c2c1,0,1,83*,2,66*,8%
Cc1cccc(OCC(=O)N/N=C\c2cc3c(cc2[N+](=O)[O-])OCO3)c1C,1,-2,-4,4,3,x
Cc1ccc(CNc2ccccc2C(=O)O)s1,-1,-1,-5,-3,-2,x
O=C1c2ccccc2C(=O)c2c(O)c(O)cc(O)c21,1,x,x,x,24,x
Nc1nonc1-n1nnc(C(=O)N/N=C/c2cccc(O)c2)c1CN1CCCC1,1,1,x,-25,18,x
Cc1ccc2ncccc2c1,1,0,-4,x,x,x
CCCN1CCc2c(sc(NC(=O)C3CCN(S(=O)(=O)c4cccs4)CC3)c2C(N)=O)C1,1,-1,4,-3,0,x
CSc1nc(NCc2ccco2)c2c3c(sc2n1)CN(C)CC3,x,4,30,-17,x,x
Oc1cccc(NC(=S)N=Nc2c(O)[nH]c3ccccc23)c1,3,7,x,-5,51*,12%
Cc1nc(Nc2ccccc2)sc1C(=O)c1ccccc1,0,-2,6,-15,-5,x
CSc1nc(SCC(=O)NCc2ccco2)c2c3c(sc2n1)CN(C)CC3,0,-1,0,-35,63*,8%

# Assay outcomes from PubChem BioAssay.
